Data taken from ChEMBL document CHEMBL1149907, “Phenolic glycosides from the filamentous fungus Acremonium sp. BCC 14080” (J Nat Prod, 2008).

Tests used:
KB = assay: Cytotoxicity against human KB cells by colorimetric method; type: functional, cell-based
Procedure, shortened: (§1)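 Colorimetric cytotoxicity read-out, with ellipticine as the reference compound. Cell types: KB (oral human epidermal carcinoma), BC (human breast cancer), NCI-H187 (human small-cell lung cancer) and Vero (African green monkey kidney fibroblast). IC50 reported as mean ± SD, n = 3.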

Plasmodium falciparum = assay: Antimalarial activity against Plasmodium falciparum K1 by microculture radioisotope assay; type: functional, organism-based
Procedure, shortened: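 Radioisotope microculture assay of P. falciparum K1 growth, with dihydroartemisinin as the reference antimalarial. IC50 reported as mean ± SD, n = 3.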

Human alphaherpesvirus 1 = assay: Antiviral activity against HSV1 by colorimetric method; type: functional, organism-based
Procedure, shortened: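 HSV-1 inhibition read by a colorimetric method, with acyclovir as the reference compound. IC50 reported as mean ± SD, n = 3.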

[1] = Cytotoxicity against human BC cells by colorimetric method; type: functional, cell-based; procedure, shortened: as §1
Vero = assay: Cytotoxicity against African green monkey Vero cells by colorimetric method; type: cell-based; conditions: Chlorocebus sabaeus; procedure, shortened: as §1
NCI-H187 = assay: Cytotoxicity against human NCI-H187 cells by colorimetric method; type: functional, cell-based; procedure, shortened: as §1

Row | SMILES | IC50 (KB) [µM] | IC50 (Plasmodium falciparum) [µM] | IC50 (Human alphaherpesvirus 1) [µM] | IC50 [1] [µM] | IC50 (Vero) [µM] | IC50 (NCI-H187) [µM]
1 | CCCCCCCc1cc(O)cc(OC(=O)c2c(CCCCCCC)cc(O)cc2O[C@@H]2O[C@H](CO[C@@H]3O[C@H](CO)[C@H](O)[C@H](O)[C@H]3O)[C@H](O)[C@H](O)[C@H]2O)c1 | > 25 | > 10 | > 50 | 20.2 | 32.1 | > 25
2 | CCCCCCCc1cc(O)cc(OC(=O)c2c(CCCCCCC)cc(O)cc2O[C@@H]2O[C@H](CO)[C@H](O)[C@H](O)[C@H]2O)c1 | > 25 | > 10 | 7.2 | 4.4 | 43.2 | 13.9
3 | Nc1nc2c(ncn2COCCO)c(=O)[nH]1 [ACYCLOVIR] | – | – | 10.2 | – | – | –
4 | CCCCCCCc1cc(O)cc(O[C@@H]2O[C@H](CO)[C@@H](OC)[C@H](O)[C@H]2O)c1 | > 50 | > 25 | > 100 | > 50 | > 100 | > 50
5 | Cc1c2ccncc2c(C)c2c1[nH]c1ccccc12 [ELLIPTECINE] | 1.99 | – | – | 0.49 | 10.2 | 1.71
6 | C[C@H]1[C@@H](O)O[C@@H]2O[C@@]3(C)CC[C@H]4[C@H](C)CC[C@@H]1[C@@]24OO3 [ARTENIMOL] | – | 0.0039 | – | – | – | –
7 | CCCCCCCc1cc(O)cc(OC(=O)c2c(O)cc(O)cc2CCCCCCC)c1 | 13 | 9.9 | > 100 | 8.8 | 34.3 | 13.6
